Apaf-1 inh – inhibitors of human Apaf-1 apoptosome; inhibition, % at 20 µM; reconstituted apoptosome caspase-3 activity, DEVD-Rh110 fluorescence; actives 0.71% (n = 330,000); active = inhibition of at least 40% at 20 µM;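 note: plate controls were DMSO wells for no effect and DEVD-CHO caspase inhibitor wells for full effect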
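System: Apoptosome proteins | Medium: Hepes pH 7.5 with detergent and BSA | Also added: Cytochrome c trigger plus (Z-DEVD)2-Rh110 caspase-3 substrate | Incubation: 30 min compound preincubation, 50 min activation, room temperature | Detection: Rhodamine 110 fluorescence at Ex 480/Em 540 nm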
UBC13 inh – blocks human UBC13 polyubiquitin chain formation | TR-FRET | inhibition, % at 20 µM | actives 0.47% (n = 330,000) | AID 485273; in the data active = inhibition above about 45%, passing the limit was not always enough
Target sequence (P61088 whole entry, looked up): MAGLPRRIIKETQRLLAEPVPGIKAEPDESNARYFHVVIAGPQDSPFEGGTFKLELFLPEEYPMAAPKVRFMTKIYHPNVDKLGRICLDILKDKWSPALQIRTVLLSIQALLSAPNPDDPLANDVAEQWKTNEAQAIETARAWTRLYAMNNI
SENP8 block-1 – blocks human SENP8 cleavage of Nedd8 substrate | actives 0.64% (n = 360,000) | inhibition, % at 20 µM | Q96LD8 | recombinant SENP8, Nedd8 substrate fluorescence; in the data active = inhibition mostly above about 40%, no sharp cut-off; inactive = mostly below about 27%
Target sequence (Q96LD8 whole entry, looked up): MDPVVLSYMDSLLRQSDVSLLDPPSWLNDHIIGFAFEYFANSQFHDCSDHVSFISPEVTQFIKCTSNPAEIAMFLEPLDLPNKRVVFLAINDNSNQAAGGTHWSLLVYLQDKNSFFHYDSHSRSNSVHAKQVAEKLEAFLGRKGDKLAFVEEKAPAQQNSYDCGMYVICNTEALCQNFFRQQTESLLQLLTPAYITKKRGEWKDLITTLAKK
SENP8 block-2 – SENP8 protease inhibition | Q96LD8 | purified SENP8, Z-RLRGG-aminoluciferin cleavage, luminescence | inhibition, % at 10 µM | actives 1.2% (n = 330,000); in the data active = inhibition above about 50%
SENP7 block – inhibitors of human SENP7 protease; AID 434973; actives 1.5% (n = 330,000); recombinant SENP7, Z-RLRGG-aminoluciferin luminescence, 40 min; inhibition, % at 5 µM; Q9BQF6;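 active = inhibition above about 50% at the single test dose, limit read from the data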;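 note: plate controls were DMSO with enzyme for no effect and no enzyme buffer wells for full effect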
SENP6 block – SENP6 protease inhibition. Q9GZR1. Recombinant SENP6 catalytic domain, aminoluciferin luminescence. inhibition, % at 10 µM. actives 1.8% (n = 330,000);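 active = inhibition above about 50% at the single tested dose, limit read from the data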;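 note: plate controls were DMSO wells with enzyme for no effect and DMSO wells lacking enzyme for full effect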
Casp3 counter – inhibits human caspase-3 in UBC13 counter-screen. actives 4% (n = 1,400). Recombinant caspase-3, Caspase-Glo 3/7 luminescence, 60 min. shares compounds with UBC13 inh. AID 488856. inhibition, % at 20 µM;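 active = mean inhibition across replicates above about 26%, limit read from the data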;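 note: plate controls were DMSO with caspase-3 for no effect and DMSO wells lacking enzyme for full effect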
Target sequence (P42574 whole entry, looked up): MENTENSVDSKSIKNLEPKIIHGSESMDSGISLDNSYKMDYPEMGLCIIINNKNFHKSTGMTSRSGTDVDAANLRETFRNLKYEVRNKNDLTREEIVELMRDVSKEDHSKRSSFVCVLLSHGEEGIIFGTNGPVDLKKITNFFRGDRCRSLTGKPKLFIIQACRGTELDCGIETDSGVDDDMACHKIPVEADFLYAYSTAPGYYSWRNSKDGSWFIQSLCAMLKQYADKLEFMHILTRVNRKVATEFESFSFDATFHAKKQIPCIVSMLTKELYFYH
UBC13 confirm – human UBC13 polyubiquitin inhibition, confirmed; shares compounds with UBC13 inh; UBC13 polyubiquitination, TR-FRET, biochemical; inhibition, % at 10 µM; actives 68% (n = 1,400); in the data active = inhibition above about 45%
Starred values were filed as active, the others as inactive; i = inactive; / = no result given. Shown are actives, neighbours in structure and some others; about 3% of the full set was active somewhere.

SMILES	Apaf-1 inh	UBC13 inh	SENP8 block-1	SENP8 block-2	SENP7 block	SENP6 block	Casp3 counter	UBC13 confirm
Cc1nc(N)sc1C(=O)N/N=C/c1ccco1	-10.0	72.3*	-13.8	0.6	3.1	2.9	24.6	62.7*
CN(C)CCNC=C(C(=O)Nc1ccc(Cl)cc1Cl)C(=O)Nc1ccc(Cl)cc1Cl	9.1	55.7*	22.2	-13.3	11.0	2.4	-1.9	80.5*
Cc1ccc(CC(=O)Nc2ccc(Cl)cn2)cc1	-16.0	1.1	17.9	2.9	0.0	-20.3	/	/
O=C(CSCc1ccc([N+](=O)[O-])cc1)N/N=C/c1ccncc1	-3.6	68.3*	0.8	-6.1	-5.2	-6.8	-4.9	75.3*
CCC(=O)c1cc2c(C)cc(=O)oc2c(C)c1OC(C)=O	3.8	34.6	-215.7	0.0	2.6	-10.4	/	/
NC(=O)C1CCN(C(=O)CN(C2CCCCC2)S(=O)(=O)c2ccc(F)cc2)CC1	0.0	4.7	6.1	5.4	1.4	-3.2	/	/
N/C(=N\OC(=O)c1cccc(Cl)c1)c1cccnc1	-0.8	7.9	15.6	7.2	15.5	46.1	/	/
CCCC(C(=O)NC(C)(C)C)N(C(=O)c1snc(C(N)=O)c1N)c1ccc2c(c1)OCCO2 (centres undefined)	-1.5	65.0*	-198.2	6.8	3.9	-8.0	-2.8	85.5*
N#Cc1sc(=O)[nH]c1Cl	-8.1	-3.9	-7.7	-11.5	7.8	-13.4	/	/
CCCCC(=O)NC(=S)NNC(=O)c1ccc(OC)cc1	-24.1	68.6*	10.4	1.1	8.1	8.2	1.9	40.8
CCn1c(=O)c2cc(C(=O)NCCOC)sc2c2ccccc21	5.0	22.2	-289.6	5.1	6.2	-0.1	/	/
CCOc1ccc(C(=O)NCCC2=CCCCC2)cc1OCC	3.7	5.1	17.8	-9.1	6.9	4.7	/	/
CCc1ccc2nc(N(CCCN(C)C)C(=O)c3ccc(S(=O)(=O)N4CCc5ccccc5C4)cc3)sc2c1	18.8	87.4*	5.9	1.8	17.2	-7.5	-0.9	113.6*
COc1ccccc1NC(=O)c1c(N=Cc2cccc([N+](=O)[O-])c2)cnn1C	9.6	77.3*	13.5	-5.9	-10.9	-39.0	-2.0	85.5*
CCOc1ccc(CNC(=O)Cn2nc(C)n3nc(-c4ccccc4)cc3c2=O)cc1	-13.7	-9.6	0.8	9.0	10.0	3.6	/	/
COc1ccc(C(=O)Nn2c(SCC(=O)c3ccc(Cl)cc3)nc3ccccc3c2=O)cc1	3.3	50.0*	0.0	6.4	4.9	7.0	-0.4	56.0*
COc1ccc(-c2ccnc(-c3ccc(O)cc3)n2)cc1	1.0	9.5	4.2	-2.2	4.8	8.4	/	/
Cc1ccc(NC(=S)NNC(=O)c2nnn(-c3ccccc3)c2C)cc1	8.5	45.0*	16.3	-9.7	0.6	0.2	3.2	48.2*
CCN(CC)CCCNc1nc2cc(OC)c(OC)cc2c2nc(-c3ccccc3)nn12	30.7	54.6*	-373.4	-2.3	2.0	-10.8	-1.1	45.4*
Cc1ccc(Nc2nc(NCCO)c3ccccc3n2)cc1C	20.4	52.4*	-269.8	-5.4	1.5	-12.3	2.3	82.3*
COc1ccc(N(CC(=O)NCCC2=CCCCC2)S(=O)(=O)c2c(C)[nH]c(=O)[nH]c2=O)cc1	-2.6	2.9	20.5	7.4	1.5	-5.3	/	/
N#C/C(=C/c1cn(-c2ccccc2)nc1-c1cccc(OCc2ccccc2)c1)C(=O)NCCCn1ccnc1	6.2	48.1*	-163.7	-17.0	-3.1	-7.4	-1.2	55.6*
O=C(OCc1cccc([N+](=O)[O-])c1)c1cccnc1Cl	1.3	49.8*	9.9	4.6	4.9	-7.1	30.7*	66.7*
CC(C)CC(C(=O)NC(C)(C)C)N(Cc1cccs1)C(=O)c1snc(C(N)=O)c1N (centres undefined)	16.0	65.0*	-405.9	-11.8	-10.1	-3.8	-1.9	66.9*
CN1CCCC(CC2c3ccccc3Sc3ccccc32)C1 (centres undefined)	23.2	46.3*	13.8	-4.1	-0.3	-10.3	-0.5	27.0
SMILES	Apaf-1 inh	UBC13 inh	SENP8 block-1	SENP8 block-2	SENP7 block	SENP6 block	Casp3 counter	UBC13 confirm
O=C(CC(NC(=O)OCc1ccccc1)C(=O)OCc1ccccc1)OCc1ccccc1 (centres undefined)	/	/	-3.5	/	/	/	/	/
C(=C\c1ccccc1)/CN1CCN(C(CCc2ccccc2)c2nnnn2C2CCCCC2)CC1 (centres undefined)	/	/	29.0	/	/	/	/	/
COc1ccc(CNC(=O)COC(=O)C(CCSC)NC(=O)c2ccco2)cc1OC (centres undefined)	-9.2	1.6	-1.2	7.4	-1.2	-18.7	/	/
Cc1nnc(NC(=O)CSc2ccc3nnc(-c4cccnc4)n3n2)s1	13.8	-8.3	/	5.0	2.7	-5.5	/	/
Cc1c(C)n(Cc2ccccc2)c2ncnc(N)c12	5.0	58.9*	-3.0	4.4	1.9	2.5	0.8	61.1*
C#CCOCCOCCOCCNc1nc(N2CCN(C(=O)[C@H]([C@@H](C)CC)n3cc([C@@H](N)CO)nn3)CC2)nc(N2CCN(C(=O)[C@H](CCCCN)n3cc([C@@H](N)C(C)CC)nn3)CC2)n1 (some centres undefined)	3.3	3.1	14.7	-1.1	0.9	-3.6	/	/
O=C(Cc1ccc(Cl)c(Cl)c1)OCC(=O)c1ccc[nH]1	26.4	0.7	-36.3	-12.3	-7.4	-7.2	/	/
O=C(NCc1ccccc1)c1ccc(N2CCC3(CC2)CC(c2ccc(Cl)cc2)=NO3)c([N+](=O)[O-])c1	9.8	-36.7	16.4	-8.8	-10.6	-3.4	/	/
CC1CCC(C(C)C)C(OC(=O)Cn2c(-c3ccc(Br)cc3)[n+](C)c3ccccc32)C1 (centres undefined)	29.3	54.7*	-4.8	-10.3	-3.4	-12.6	1.4	78.2*
Cc1nn(-c2ccc(C(=O)O)cc2)c(N)c1-c1ccccc1	0.9	-7.8	17.1	-9.4	0.0	11.9	/	/
CCc1cccc(NC(=O)CSC2=NS(=O)(=O)c3ccccc32)c1	-13.5	47.2*	9.8	7.5	-12.4	-6.4	0.4	24.6
CC1=CC(=O)C=C(C)C1=NOc1ccccc1[N+](=O)[O-]	11.7	-29.3	20.5	-4.6	-4.7	-0.5	/	/
O=C(Nc1cccc(C2=NCCN2)c1)Nc1cccc(C2=NCCN2)c1	33.9	97.1*	21.7	2.2	1.4	3.6	-3.8	103.8*
Fc1ccc(Nc2nc(NCc3ccco3)c3ccccc3n2)cc1	31.1	53.8*	-448.4	9.9	-1.5	3.9	0.9	73.8*
COc1cccc(C(CNC(=O)c2ccc(Cl)c(S(=O)(=O)N3CCCC3)c2)N(C)C)c1 (centres undefined)	5.5	14.6	-1.8	-0.8	-0.2	-0.1	/	/
COc1cc(/C=C2/SC(=Nc3ccc(O)cc3)NC2=O)cc(OC)c1O	2.6	48.0*	-96.1	5.9	7.0	8.4	-2.9	46.7*
CCOC(=O)c1oc2ccccc2c1COC(=O)CNC(=O)c1ccc(C)cc1	13.9	-1.0	-7.7	-2.9	5.2	-19.2	/	/
Cc1ccc2[nH]c(=O)c(CN(CC3CCCO3)S(=O)(=O)c3c(C)ccc4nsnc34)cc2c1 (centres undefined)	0.2	-3.4	10.9	4.9	3.6	1.9	/	/
